According to the M2OR odorant receptor database:

Tested on: T1, A0A140T8K0
T1 sequence (whole entry): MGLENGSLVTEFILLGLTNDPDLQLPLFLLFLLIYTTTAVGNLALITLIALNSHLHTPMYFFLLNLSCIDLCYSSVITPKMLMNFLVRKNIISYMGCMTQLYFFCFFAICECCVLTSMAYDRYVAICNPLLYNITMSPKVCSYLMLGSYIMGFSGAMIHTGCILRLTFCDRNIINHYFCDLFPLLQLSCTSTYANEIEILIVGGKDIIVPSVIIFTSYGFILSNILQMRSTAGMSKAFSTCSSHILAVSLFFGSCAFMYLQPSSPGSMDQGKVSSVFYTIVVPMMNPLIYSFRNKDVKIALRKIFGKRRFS
Conditions: stereoisomer not certain
How it was run: (§1)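 Values were gathered from published papers (main text and supplementary material), with extra details requested from the original authors when needed, and checked for typos and inconsistencies. Each receptor–molecule pair is called responsive (active) if the original authors judged the measured signal statistically different from baseline, and non-responsive (inactive) otherwise. Assay methods varied by source, often transient mammalian cell-line luciferase assays. Recorded details include cell line, G-protein, co-transfected protein and tags.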

SMILES | odorant receptor agonist call
CCCCCCC(C)=O | inactive
CCOC(=O)C(C)C | inactive
CCCCCCCCOC=O | active
CC=C(C)C=O | inactive
CCCCCCCCC=CC=O | inactive
CCCCCCCCCCO | inactive
CCCCCCO | inactive
CCCCCCCCC(=O)O | inactive
CCCCCC(=O)CC | inactive
CCCCCC=O | inactive
c1ccccc1 | inactive
CC12CCC(CC1=O)C2(C)C (stereo not given) | inactive
CCCO | inactive
CCCCCCCCCS | inactive
CCCCOC=O | inactive
CCCCCCCCCC(=O)[O-].[H+] | inactive
O=C1CCOc2ccccc21 | inactive
CCCCC(=O)O | inactive
CCCCCCOC(C)=O | inactive

SMILES | odorant receptor agonist call
CCCCCCCCS | inactive
CCC(=O)O | inactive
CCCCCOC(=O)CCCCC | inactive
C=C(C)C1CCC(C)C(=O)C1 (stereo not given) | inactive
CC(=O)Oc1ccccc1 | inactive
CCCCCCCO | inactive
C=CC(=O)CCCCC | inactive
CCc1ccccc1O | inactive
c1ccc2ncccc2c1 | inactive
CCCC(=O)C(C)=O | inactive
CCCCCCCCCO | inactive
Cc1ccc(C(C)C)cc1 | inactive
COc1cc(C(=O)O)ccc1O | inactive
CCCCC(C)=O | inactive
CCCCC(=O)CC | inactive
CCCCCCCCO | inactive
CC(=O)OCc1ccccc1 | inactive
O=C1Cc2ccccc2O1 | inactive

Tested on: T2, A0A140T8K4
T2 sequence (whole entry): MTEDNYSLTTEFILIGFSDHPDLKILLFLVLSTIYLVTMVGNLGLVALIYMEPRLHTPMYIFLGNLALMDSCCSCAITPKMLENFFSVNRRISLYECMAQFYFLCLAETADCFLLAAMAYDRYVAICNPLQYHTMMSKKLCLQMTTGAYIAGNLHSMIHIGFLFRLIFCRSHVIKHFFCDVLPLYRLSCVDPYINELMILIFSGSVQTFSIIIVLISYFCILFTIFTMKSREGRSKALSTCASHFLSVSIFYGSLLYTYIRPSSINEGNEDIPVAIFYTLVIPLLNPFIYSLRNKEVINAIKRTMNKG
Conditions: stereoisomer not certain
How it was run: as §1

SMILES | odorant receptor agonist call
CCCCCCC(C)=O | inactive
CCOC(=O)C(C)C | inactive
CCCCCCCCCCO | inactive
CCCCCCO | inactive
CCCCCCCCC(=O)O | inactive
CCCCCC(=O)CC | inactive
CCCCCC=O | inactive
c1ccccc1 | inactive
CC12CCC(CC1=O)C2(C)C (stereo not given) | inactive
CCCCCCCCCS | inactive
CCCCOC=O | inactive
CCCCCCCCCC(=O)[O-].[H+] | inactive
O=C1CCOc2ccccc21 | inactive
CCCCC(=O)O | inactive
CCCCCCOC(C)=O | inactive
CCCCCCCCS | inactive
CCC(=O)O | inactive
CCCCCOC(=O)CCCCC | inactive
C=C(C)C1CCC(C)C(=O)C1 (stereo not given) | active
CC(=O)Oc1ccccc1 | inactive
CCCCCCCO | inactive
CCCC(=O)C(C)=O | inactive
CCCCCCCCCO | inactive
COc1cc(C(=O)O)ccc1O | inactive
CCCCC(C)=O | inactive
CCCCC(=O)CC | inactive
CCCCCCCCO | inactive
CC(=O)OCc1ccccc1 | inactive
O=C1Cc2ccccc2O1 | inactive

Tested on: T3, A0A1L1SVG7
T3 sequence (whole entry): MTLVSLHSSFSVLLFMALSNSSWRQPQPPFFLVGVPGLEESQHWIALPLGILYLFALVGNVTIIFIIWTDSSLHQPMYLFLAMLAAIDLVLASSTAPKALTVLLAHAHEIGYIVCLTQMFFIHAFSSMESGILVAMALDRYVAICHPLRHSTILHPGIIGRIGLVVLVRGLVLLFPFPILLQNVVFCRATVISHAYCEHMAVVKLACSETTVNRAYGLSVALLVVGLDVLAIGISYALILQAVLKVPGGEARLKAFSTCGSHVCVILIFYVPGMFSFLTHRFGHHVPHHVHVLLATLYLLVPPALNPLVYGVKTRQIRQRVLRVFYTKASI
Conditions: stereoisomer not certain
How it was run: as §1

SMILES | odorant receptor agonist call
CCCCCCC(C)=O | inactive
CCOC(=O)C(C)C | inactive
CCCCCCCCCCO | inactive
CCCCCCO | inactive
CCCCCCCCC(=O)O | active
CCCCCC(=O)CC | inactive
CCCCCC=O | inactive
c1ccccc1 | inactive
CC12CCC(CC1=O)C2(C)C (stereo not given) | inactive
CCCCCCCCCS | inactive
CCCCOC=O | inactive
CCCCCCCCCC(=O)[O-].[H+] | active
O=C1CCOc2ccccc21 | inactive
CCCCC(=O)O | inactive
CCCCCCOC(C)=O | inactive
CCCCCCCCS | inactive
CCC(=O)O | inactive
CCCCCOC(=O)CCCCC | inactive
C=C(C)C1CCC(C)C(=O)C1 (stereo not given) | inactive
CC(=O)Oc1ccccc1 | inactive
CCCCCCCO | inactive
CCCC(=O)C(C)=O | inactive
CCCCCCCCCO | inactive
COc1cc(C(=O)O)ccc1O | inactive
CCCCC(C)=O | inactive
CCCCC(=O)CC | inactive
CCCCCCCCO | inactive
CC(=O)OCc1ccccc1 | inactive
O=C1Cc2ccccc2O1 | inactive
